This is a sample that favours compounds with a hit; in the whole collection about 3% have one here.
SENP7 inh – inhibitors of human SENP7 protease; actives 1.5% (n = 330,000); recombinant SENP7, Z-RLRGG-aminoluciferin luminescence, 40 min; inhibition, % at 5 µM;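 active means inhibition above about 50% at the single test dose, limit read from the data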
SENP8 block-1 – SENP8 (human) protease inhibition | Q96LD8 | recombinant SENP8, Nedd8 substrate fluorescence | inhibition, % at 20 µM | actives 0.64% (n = 360,000); in the data active means inhibition mostly above about 40%, no sharp cut-off; inactive means mostly below about 27%
Apaf-1 inh – inhibitors of human Apaf-1 apoptosome; reconstituted apoptosome caspase-3 activity, DEVD-Rh110 fluorescence; inhibition, % at 20 µM; actives 0.71% (n = 330,000); AID 489030; active means inhibition of at least 40% at 20 µM
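Material: reconstituted apoptosome with Apaf-1, cytochrome c, caspase-9, procaspase-3, dATP; medium: pH 7.5 Hepes buffer with CHAPS, BSA, DTT; also added: cytochrome c and DEVD-Rh110 substrate; timing: 30 min plus 50 min, RT; signal: Rh110 fluorescence intensity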
UBC13 polyUb – blocks human UBC13 polyubiquitin chain formation. P61088. TR-FRET. inhibition, % at 20 µM. actives 0.47% (n = 330,000). AID 485273; in the data active means inhibition above about 45%, passing the limit was not always enough; inconclusive means no clear call, values can overlap the other calls
Target sequence (P61088 whole entry, looked up): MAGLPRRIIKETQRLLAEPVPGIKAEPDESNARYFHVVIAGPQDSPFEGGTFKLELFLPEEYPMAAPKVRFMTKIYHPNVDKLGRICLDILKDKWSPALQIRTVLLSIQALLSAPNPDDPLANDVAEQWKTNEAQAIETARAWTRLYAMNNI
SENP6 inh – inhibitors of human SENP6 protease; Q9GZR1; Recombinant SENP6 catalytic domain, aminoluciferin luminescence; inhibition, % at 10 µM; actives 1.8% (n = 330,000); AID 2599;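 active means inhibition above about 50% at the single tested dose, limit read from the data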
Target sequence (Q9GZR1 628-1112 limits assumed): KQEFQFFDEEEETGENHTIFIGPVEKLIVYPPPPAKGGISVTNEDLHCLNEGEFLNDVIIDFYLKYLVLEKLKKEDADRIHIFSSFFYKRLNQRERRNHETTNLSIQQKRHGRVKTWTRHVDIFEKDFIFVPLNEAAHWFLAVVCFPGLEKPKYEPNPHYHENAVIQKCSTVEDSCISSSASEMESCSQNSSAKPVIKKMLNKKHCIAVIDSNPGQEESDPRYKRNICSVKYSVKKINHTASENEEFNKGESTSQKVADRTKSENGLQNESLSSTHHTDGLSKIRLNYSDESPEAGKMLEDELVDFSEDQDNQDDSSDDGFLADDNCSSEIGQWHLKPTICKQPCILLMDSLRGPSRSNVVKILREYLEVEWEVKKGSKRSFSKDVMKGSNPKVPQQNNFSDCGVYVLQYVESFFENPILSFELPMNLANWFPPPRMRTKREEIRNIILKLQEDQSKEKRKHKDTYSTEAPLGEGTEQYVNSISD
SENP8 block-2 – blocks the human protease SENP8; Q96LD8; purified SENP8, Z-RLRGG-aminoluciferin cleavage, luminescence; inhibition, % at 10 µM; actives 1.2% (n = 330,000); AID 2540; in the data active means inhibition above about 50%
A number is an active result; - = inactive; ? = inconclusive; . = not tested or not shown.

SMILES	SENP7 inh	SENP8 block-1	Apaf-1 inh	UBC13 polyUb	SENP6 inh	SENP8 block-2
CCN(C(=O)Cn1cc(C(=O)C(=O)N2CCOCC2)c2ccccc21)c1ccccc1	-	-	-	-	-	-
O=c1c(C=NCCN2CCNCC2)c(-c2ccccc2)[nH]n1-c1ccc([N+](=O)[O-])cc1	84	.	-	-	93	90
CN1CCN(c2ccccc2NC(=O)c2ccc(-c3ccc(Cl)c(Cl)c3)o2)CC1	-	-	46	-	-	-
COc1cc([N+](=O)[O-])cc(/C=N/NC(=O)C(O)(c2ccccc2)c2ccccc2)c1O	-	50	-	-	-	-
CCOc1ccc(-n2c(=O)c3sccc3n(Cc3cccc([N+](=O)[O-])c3)c2=O)cc1	-	-	-	-	-	-
Cc1cc2c(cc1C)NC(=O)CC(c1ccccc1)=N2	.	-	.	.	.	.
CCN(CC)CCN(C(=O)c1ccc(C(=O)c2ccccc2)cc1)c1nc2cc3c(cc2s1)OCO3	-	-	-	-	-	-
CCOc1ccc(NC(=O)CN(C)C(=O)c2c(-c3ccccc3Cl)noc2C)cc1OCC	-	-	-	-	-	-
COc1ccc2nc(NC(=S)NC(=O)c3ccco3)sc2c1	-	-	-	-	-	-
CN(c1cccc(NC(=O)Nc2cccc(Cl)c2)c1)S(C)(=O)=O	-	-	-	-	-	-
CN(C(=O)COC(=O)c1nn(C)c(=O)c2ccccc12)c1c(N)n(Cc2ccccc2)c(=O)[nH]c1=O	-	-	-	-	-	-
CCCN1C(=O)/C(=C/c2ccco2)SC1=Nc1ccc(OC)cc1	-	48	-	-	-	-
COc1ccc(N=[N+]([O-])c2ccc(OC)cc2)cc1	.	41.3	.	.	.	.
Nc1ccc(O)c2ccccc12	-	.	67.7	-	-	-
Cn1cc([N+](=O)[O-])c(C(=O)N/N=C\c2c[nH]c3ccccc23)n1	-	-	-	-	-	-
Oc1c(Br)cc(Br)cc1/C=N/c1nccs1	-	-	-	-	-	-
CCOC(=O)C1(C)CCCN1C(=O)c1cccc(F)c1 (centres undefined)	.	-	.	.	.	.
CSC[C@H]1CN(c2ccc(Br)cc2)C(=O)[C@@H]1CC(=O)Nc1ccc(Br)cc1	.	-	.	.	.	.
CN1OC[C@@H]2CN3C(=O)N(c4cccc5ccccc45)c4ccccc4[C@@H]3C[C@@H]21	.	-	.	.	.	.
COc1cccc2c1C(=O)c1c(O)c3c(c(O)c1C2=O)C[C@@](O)(C(=O)CO)C[C@@H]3OC1CC(N)C(O)C(C)O1 (some centres undefined)	.	94.0	.	.	.	.
COc1cc(C)cc(C(=O)O)c1C1=C(O)c2cccc(O)c2C(=O)C1=O	-	55	-	-	-	-
Cc1ccc(C(=O)Nc2nn(C)c3cccc(F)c23)cc1	-	-	-	-	-	-
CC(=O)Oc1cc(O)c2c(=O)c(OC(C)=O)c(-c3ccc(OC(C)=O)c(OC(C)=O)c3)oc2c1	-	40	-	-	-	-
O=C(COc1ccc2ccccc2c1)N1CCN(C(=O)c2ccc([N+](=O)[O-])cc2)CC1	-	-	-	-	-	-
Nc1ccc(OCc2ccco2)cc1	54	-	-	-	-	-
SMILES	SENP7 inh	SENP8 block-1	Apaf-1 inh	UBC13 polyUb	SENP6 inh	SENP8 block-2
CC(=O)c1ccc(NC(=S)Nc2cccc3ccccc23)cc1	53	-	45	-	91	65
CCc1ccc(NC(=O)NCCCN2CCCC2=O)cc1	-	-	-	-	-	-
Cc1cccc(C)c1NC(=O)CN(C)CC(=O)N1CC(=O)Nc2ccccc21	-	-	-	-	-	-
CC(Sc1nnc(NC2CCCCC2)s1)C(=O)Nc1ccc2c(c1)C(=O)c1ccccc1C2=O (centres undefined)	-	-	-	-	-	-
COc1ccc(NC(=O)Nc2ccc3c(c2)C(=O)N([C@H](C)CO)C[C@H](C)[C@@H](CN(C)C(=O)Nc2ccc(C(F)(F)F)cc2)O3)cc1	-	-	-	-	-	-
O=C(O)c1ccccc1NS(=O)(=O)c1ccc(N/N=C/c2ccc(O)c(O)c2)c([N+](=O)[O-])c1	.	52.9	.	.	.	.
O=C(Nc1n[nH]c(=S)s1)c1ccc2ccccc2c1	63	-	-	-	91	82
CCCCCC(=O)N=Nc1c(O)[nH]c2ccc([N+](=O)[O-])cc12	-	-	-	-	-	-
Cc1ccc(NC(=S)Nc2cccc3ccccc23)cc1F	-	-	89	-	93	89
Cc1ccc(NC(=O)Nc2ccc(F)c(Cl)c2)cc1	-	-	-	-	-	-
COc1ccc(/C(N)=N/OC(=O)c2ccc3ccccc3c2)cc1OC	.	-	.	.	.	.
O=C(/C=C/c1ccccc1)c1c[nH]c2ccccc12	84	-	-	-	58	-
O=C1CC2(CCCC2)C(=O)N1CN1CCN(S(=O)(=O)c2cc(F)ccc2F)CC1	.	-	.	.	.	.
COc1ccc(C2=NC(c3ccccc3)CO2)cc1 (centres undefined)	50	.	-	-	70	63
NC(=O)c1ccc(-c2c(-c3ccccc3)sc3ccccc23)cc1	-	-	-	-	-	-
O=C(O)c1ccc(-c2nc3ccccc3[nH]2)cc1	73	-	-	-	75	62
CCn1cc(CNC(=O)c2ccc3nc(Cc4ccc(OC)cc4)oc3c2)cn1	-	-	-	-	-	-
O=C(CN(CC1CCCO1)C(=O)CNS(=O)(=O)c1ccc(F)cc1)NC1CCCCC1 (centres undefined)	-	-	-	-	-	-
CCN(CC)S(=O)(=O)c1ccc(N=NC2=C(O)CCCC2=O)cc1	-	-	-	-	-	-
COCCOCCn1c(/C=C/c2ccccc2)nc2ccccc21	-	-	-	-	74	61
N#C/C(=C(/O)COc1ccc(Cl)cc1)c1nc2ccccc2s1	-	-	-	-	93	81
CNC[C@H](O)c1ccc(O)c(O)c1	-	55	-	-	-	-
CN(C)c1ccc(C(=O)c2ccccc2)cc1	-	-	-	-	-	-
O=C(CSc1nc2ccccc2c(=O)n1-c1ccc(F)cc1)NC1CCS(=O)(=O)C1 (centres undefined)	-	-	-	-	-	-
CCOC(=O)c1ccc(N2C(=O)CC(C)(CC)CC2=O)cc1	-	-	-	-	-	-
SMILES	SENP7 inh	SENP8 block-1	Apaf-1 inh	UBC13 polyUb	SENP6 inh	SENP8 block-2
O=C(CNC(=O)c1cccc(Br)c1)N/N=C/c1ccc[nH]1	-	-	-	-	-	-
CC1(C)CC2(OC2c2ccccc2)C(=O)c2ccccc21 (centres undefined)	.	-	.	.	.	.
Clc1ccc(-c2cnc3ccccc3n2)cc1	91.7	-	-	-	90.2	84.8
O=C(Nc1cccc(NC(=O)c2ccccc2)n1)c1ccccc1	-	-	-	-	-	-
CC(=O)OCCNc1cc(N2CCN(C)CC2)c2noc3c2c1C(=O)c1ccccc1-3	.	47	.	.	.	.
COc1cccc(/C(C)=N/NC(=O)c2ccc(N(C)C)cc2)c1	-	-	-	-	69	55
NS(=O)(=O)c1ccc(N/N=C/c2ccc(O)c(O)c2O)c([N+](=O)[O-])c1	.	105.5	.	.	.	.

Screens (PubChem BioAssay)
